dFosB act: enhances mouse delta FosB homodimer DNA binding. activation, % at 25 µM. hit rate 0.99% among 340,000. AID 493131. purified delta FosB, TAMRA-CDK5 oligo fluorescence polarization; percent of positive-control signal above neutral wells. P13346;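 active = mean activation above about 17%, with every replicate also reaching it, limit read from the data, passing the limit was not always enough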
Target sequence (P13346 whole entry, looked up): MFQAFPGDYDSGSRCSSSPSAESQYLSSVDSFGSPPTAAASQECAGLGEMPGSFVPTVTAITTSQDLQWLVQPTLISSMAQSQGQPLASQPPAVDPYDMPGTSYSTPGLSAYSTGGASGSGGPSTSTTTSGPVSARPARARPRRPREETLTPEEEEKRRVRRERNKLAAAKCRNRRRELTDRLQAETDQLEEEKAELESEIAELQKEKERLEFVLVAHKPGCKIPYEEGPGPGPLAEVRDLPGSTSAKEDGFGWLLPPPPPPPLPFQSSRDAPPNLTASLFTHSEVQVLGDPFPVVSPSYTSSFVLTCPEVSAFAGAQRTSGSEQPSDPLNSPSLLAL
Ecoli rRNA inh: selective bacterial rRNA inhibition in E. coli. hit rate 1.6% among 350,000. GFP signal change (wild-type ribosome), % (no concentration beside the values). E. coli WT GFP vs humanized-ribosome RFP mutants, fluorescence, 24 h; active compounds read low; DMSO median 0, no signal -100;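 active = significant combined selectivity score with lowered wild-type GFP, culture density cut under 30%, mutant RFP and density less affected; inactive = any of these conditions unmet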
SR-BI HDL uptake: inhibitors of mouse SR-BI mediated HDL lipid uptake. hit rate 0.96% among 320,000. ldlA[mSR-BI] CHO cells, DiI-HDL uptake fluorescence, 3 h. Q61009. inhibition, % at 12.5 µM. AID 488896;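 active = mean replicate inhibition of at least 70% and a set share of replicates each scoring 70 or more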;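 note: 0% = median of neutral control wells and 100% = median of positive control wells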
PvdQ inh: P. aeruginosa PvdQ acylase inhibition. purified PvdQ acylase, fluorescence plate reader. inhibition, % at 10 µM. hit rate 0.063% among 340,000. AID 488965; in the data active = inhibition above about 30%, passing the limit was not always enough;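 note: 0% = vehicle neutral wells and 100% = reference inhibitor wells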
SR-BI DiI-HDL act: activators of SR-BI mediated HDL lipid uptake; CHO ldlA[mSR-BI] cells, DiI-HDL uptake fluorescence, 3 h; 100 = double the neutral-control signal; activation, % at 12.5 µM; hit rate 0.096% among 320,000;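 active = mean replicate activation of at least 60% and every replicate at or above 60%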;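 note: 0% = median plate neutral-control signal and 100% = twice that signal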
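Test system: SR-BI-overexpressing, LDLR-lacking CHO cells; Also added: labelled HDL, 10 µg/mL; Measured by: bottom-read cell fluorescence after medium removal, ex 550/em 595 nm; Timing: 3 h uptake period with compound, 37 °C; Buffer or medium: F12, 0.5% BSA, 25 mM HEPES; Doses: single compound concentration, delivered by pin transfer.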
XiGFP reactiv: activators of X-chromosome reactivation in mouse fibroblasts; XiGFP mouse fibroblasts, % GFP-positive cells imaging, 3 d; cells co-treated with 5-aza-dC sensitizer; scaled so ellipticine positive control = 100%; activation, % at 7.58 µM; hit rate 0.055% among 360,000;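 active = mean normalized replicate activation at least 10% and every replicate at or above 10%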;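 note: 0% = median of on-plate neutral control wells and 100% = ellipticine 6 µM median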
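System: SV40-immortalized XiGFP fibroblast cells, line 68-5-11 / Incubation: 3-day compound exposure, then 15 min fixation at room temperature / Compound: single concentration per compound, delivered by pin transfer / Buffer or medium: DMEM plus 5-aza-dC sensitizer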
Numbers without * were called inactive; ? = inconclusive; / = no result shown. Sampled rows, rich in hits. Any-hit rate of the full collection: about 2.6%.

SMILES | dFosB act | Ecoli rRNA inh | SR-BI HDL uptake | PvdQ inh | SR-BI DiI-HDL act | XiGFP reactiv
COc1ccc(C2/C=C\CN(C(=O)Nc3ccccc3)CC(=O)N2Cc2ccc(F)cc2)cc1 (configuration not stated) | -2 | -27* | 0 | -4 | 0 | 0
CCOc1ccc(NC(=O)CN(C)C(=O)CCCOc2ccc(Br)cc2)cc1OCC | -7 | 0 | 83* | 5 | -83 | -1
CN1CCN(C2Cc3ccc(F)cc3Sc3cc(F)c(Cl)cc32)CC1 (configuration not stated) | 10 | -43* | -14 | -10 | 14 | 0
OC(c1ccccc1)(c1nc(-c2cccc(C(F)(F)F)c2)cs1)C(F)(F)F (configuration not stated) | / | -21 | / | / | / | 0
COc1ccc(C(=O)N/N=C(/C)c2cccc(NC(=O)c3ccncc3)c2)cc1OC | -12 | 2 | 15 | -2 | -15 | 0
CC(C)C(=O)NCc1cc(-c2ccccc2)no1 | -2 | 2 | 1 | -11 | -1 | 0
c1ccc(-c2nnc(-c3ccccc3)c(-c3c[nH]c4ccccc34)n2)cc1 | -4 | / | 76* | -8 | -76 | /
CCOC(=O)c1cnc(-c2ccccc2)nc1N | 3 | -1 | 18 | 77* | -18 | /
CC(=O)c1nn(-c2cccc(Br)c2)cc1C(=O)c1ccc2ccccc2c1 | 0 | / | 5 | -11 | -5 | /
N#Cc1cc2ccncc2c2ccccc12 | / | 4 | / | / | / | 0
CCOc1ccccc1/C=N/NC(=O)c1cccc(Cl)c1 | 1 | / | 86* | -9 | -86 | 0
O=C(NC(=S)Nc1nc(-c2ccccc2)cs1)c1ccco1 | -4 | 1 | 8 | -19 | -3 | 0
Cc1ccc(C(=O)Nc2cnc3ccccn3c2=O)cc1 | -1 | / | -16 | -3 | 16 | /
Brc1ccc(Nc2nc(-c3cccnc3)cs2)cc1 | -10 | -24* | 48 | 2 | -48 | 0
Cc1[nH]c2ccccc2c1/C=N/Nc1ccc([N+](=O)[O-])cc1S(=O)(=O)Nc1ccc(Cl)cc1 | -8 | / | 83* | 3 | -83 | /
CC1CCN(S(=O)(=O)c2ccc(NC(=O)CSc3ncccc3C(=O)O)cc2)CC1 | 2 | / | 4 | 7 | -4 | /
CN=c1scc(-c2ccccc2F)n1/N=C/c1ccc(O)c(O)c1O | -25 | -10 | 12 | -13 | -12 | 0
Cc1cc(NC(=O)c2c(-c3ccccc3Cl)noc2C)no1 | -1 | 10 | -5 | -6 | 5 | /
COc1ccc(C2Nc3ccccc3C(=O)N2c2ccc(C)cc2)cc1Cn1nc(C)c([N+](=O)[O-])c1C (configuration not stated) | -8 | 7 | -1 | -5 | 1 | /
CCCC(=O)N1c2ccccc2C(=C2SC(C(=O)OC)=C(C(=O)OC)S2)C(=S)C1(C)C | -5 | / | 82* | -8 | -82 | /
NNC(=O)COc1ccccc1[N+](=O)[O-] | -2 | 6 | -4 | 11 | 4 | 0
COCCNC(=O)c1cc2c(-c3ccc(Cl)cc3)nn(C)c2s1 | -57 | -27* | 87* | -11 | -87 | 0
COc1cccc(C2CC(c3ccc(Br)cc3)=NN2C(=O)c2ccncc2)c1OC (configuration not stated) | -10 | -35* | 40 | 0 | -40 | 0
COc1ccc(CN(C)C[C@@H]2Oc3c(NC(=O)c4nc5ccccc5s4)cccc3C(=O)N([C@H](C)CO)C[C@H]2C)cc1 | / | -2 | / | / | / | 0
Cc1ccc(NC(=S)N/N=C/c2c(C)[nH]c3ccccc23)cc1 | -3 | -23 | 102* | -5 | -102 | 0
SMILES | dFosB act | Ecoli rRNA inh | SR-BI HDL uptake | PvdQ inh | SR-BI DiI-HDL act | XiGFP reactiv
c1ccc(COn2nnc3ccccc32)c(COn2nnc3ccccc32)c1 | -24 | -43* | 36 | -9 | -36 | /
COc1ccc(C(=O)Nc2cccc([N+](=O)[O-])c2)cc1Br | 6 | / | 83* | -15 | -83 | /
COc1ccc(-c2noc(CSc3nnc(Cc4ccccc4)n3-c3cccc(C)c3)n2)cc1OC | -20 | -26* | 38 | -12 | -38 | /
C[C@@H]1CN([C@@H](C)CO)C(=O)c2cc(NS(=O)(=O)c3cn(C)cn3)ccc2O[C@@H]1CN(C)C(=O)Nc1cccc2ccccc12 | / | 2 | / | / | / | 0
Cn1nc([N+](=O)[O-])c2c(-c3nc4ccccc4s3)c(N)n(C3CCCCC3)c2c1=O | -4 | / | 64 | 6 | -64 | /
Cc1cc2oc(C(=O)Nc3ccc(S(=O)(=O)Nc4onc(C)c4C)cc3)cc(=O)c2cc1Cl | -7 | -30* | / | 17 | / | 0
Cc1ccc(Nc2nc(N)c([N+](=O)[O-])c(N3CCOCC3)n2)cc1 | -2 | / | 3 | -8 | -3 | 0
CCOc1ccc2[nH]c(C(=O)N/N=C/c3ccc(OC)cc3)cc2c1 | 3 | -40 | 9 | 2 | -9 | 0
CN(C)C1=C(Cl)C(=O)N(c2ccc(Cl)c(Cl)c2)C1=O | 24* | 0 | / | -11 | / | 1
Cc1ccc(-c2ccc3c(c2)O[C@H](CN(C)Cc2cccnc2)[C@H](C)CN([C@H](C)CO)S3(=O)=O)cc1 | / | -46 | / | / | / | -1
O=C(Nc1ccc(NC(=O)c2cccs2)cc1)c1ccc2c(c1)OCO2 | ? | 9 | 33 | -7 | -33 | 0
Cc1cc(C)cc(OCc2nnc(SCC(=O)N3CCN(c4ccccc4)CC3)o2)c1 | -13 | / | 79* | -3 | -79 | /
Cc1cc(C)nc(SCC(=O)Nc2nc(-c3ccccc3)c(-c3ccccc3)o2)n1 | -13 | -24 | -24 | -10 | 24 | 0
O=C(Nc1cccc(NC(=O)c2cccs2)c1)c1ccc2c(c1)OCO2 | -12 | -34* | 12 | 8 | -12 | 0
CN(C)CCCN(Cc1ccccc1)C(=S)Nc1ccc(F)c(Cl)c1 | -7 | -46* | -8 | 8 | 8 | 0
O=C(O)c1ccc(N/N=C/C=C/c2ccc([N+](=O)[O-])o2)cc1 | -2 | -32* | -1 | -3 | 1 | 0
COc1ccc(-c2nc(N/N=C(\C)c3ccc(O)cc3)c3ccccc3n2)cc1 | -9 | 16 | / | -6 | / | 0
Cc1ccc(NC(=S)NC(=O)CC2CC(C)(C)OC2=O)cc1 (configuration not stated) | -7 | 4 | -31 | -16 | 31 | 0
COCC(=O)N1CC(=O)N2[C@@H](CO)[C@H](c3ccc(-c4cccnc4)cc3)[C@@H]2C1 | / | 0 | / | / | / | 0
Cc1ccc(C(=O)N/N=C2\CCSC2)cc1[N+](=O)[O-] | -1 | 2 | -9 | -7 | 9 | 0
COc1cc(NC(=O)C2=C(N3CCOCC3)/C(=C/c3ccc(Cl)cc3)CC2)cc(OC)c1OC | -16 | / | 74* | -5 | -74 | 0
CC(=O)c1sc(N/N=C2\CC3CC2C(C)C3(C)C)nc1C (configuration not stated) | 1 | -31* | 1 | 0 | -1 | 0

Screening data (PubChem BioAssay)
